Results gathered from unrelated publications.
Effect on: enzyme activity
Action: inhibitor
KIT: Mast/stem cell growth factor receptor Kit (KIT, Homo sapiens, UniProt P10721)
PIK3CD: Phosphatidylinositol 4,5-bisphosphate 3-kinase catalytic subunit delta isoform (PIK3CD, Homo sapiens, UniProt O00329)

Cc1n[nH]c2ccc3nc(-c4ccc(C(=O)NCCN(C)C)cc4)c4c(c3c12)CCCCC4 — IC50 (KIT): 328 nM
CNC(=O)[C@H](Cc1c[nH]c2ccccc12)NC(=O)[C@@H](CC(=O)NO)CC(C)C — IC50 (Matrix metalloproteinase-14 (MMP14, Homo sapiens, UniProt P50281)): 1.37 nM
O=C(NO)c1ccc(Cn2cnc3c(Nc4ccc(Cl)cc4)ncnc32)cc1 — IC50 (RAC-beta serine/threonine-protein kinase (AKT2, Homo sapiens, UniProt P31751); radiometric): > 20000 nM
COc1cc(N=C2C(=O)Nc3ccccc32)cc(OC)c1 — IC50 (PIK3CD; ADP detection): 48.3 nM
COc1ccc(-c2cc(=O)c3ccc(Nc4ncc5cc(C(=O)N(C)C)n(C6CCCC6)c5n4)cc3o2)cc1 — IC50 (PIK3CD; radiometric): 9790 nM
CN(C)CCNC(=O)c1ccc(-c2nc3ccc4[nH]ncc4c3c3c2CCCCC3)c(F)c1 — IC50 (KIT): 249 nM
CN(C)C(=O)c1cc2cnc(Nc3cccc4c(=O)cc(N5CCOCC5)oc34)nc2n1C1CCCC1 — IC50 (PIK3CD; radiometric): > 10000 nM
Cc1cccc(N=C2C(=O)N(Cc3ccccc3)c3ccccc32)c1 — IC50 (PIK3CD; ADP detection): 21.9 nM
CN(C)C(=O)c1cc2cnc(Nc3ccc(-c4ccc5c(=O)cc(N6CCOCC6)oc5c4)cc3)nc2n1C1CCCC1 — IC50 (PIK3CD; radiometric): 897 nM
Cc1n[nH]c2ccc3nc(-c4ccc(C(=O)NCCN(C)C)cc4F)c4c(c3c12)CCCC4 — IC50 (KIT): 512 nM
O=C1Nc2ccc(I)cc2/C1=C/c1cc(Br)c(O)c(Br)c1 — IC50 (Casein kinase II subunit alpha (CSNK2A1, Homo sapiens, UniProt P68400)): 319 nM
CN(C)C(=O)c1cc2cnc(Nc3cc(C(=O)O)cc(-c4ccc5c(=O)cc(N6CCOCC6)oc5c4)c3)nc2n1C1CCCC1 — IC50 (PIK3CD; radiometric): 725 nM
O=C1C(=Nc2ccc(Cl)cc2)c2ccccc2N1Cc1ccc([N+](=O)[O-])cc1 — IC50 (PIK3CD; ADP detection): 30.5 nM
CN(C)C(=O)c1cc2cnc(Nc3ccc(-c4cccc5c(=O)cc(N6CCNCC6)oc45)cc3)nc2n1C1CCCC1 — IC50 (PIK3CD; radiometric): 2300 nM
C=CCN1C(=O)C(=Nc2cccc(C)c2)c2ccccc21 — IC50 (PIK3CD; ADP detection): 81.2 nM
CN(C)CCNC(=O)c1ccc(-c2nc3ccc4[nH]ncc4c3c3c2CCCCC3)cc1 — IC50 (KIT): 990 nM
O=C1C(=Nc2ccc(Cl)cc2Br)c2ccccc2N1Cc1ccc([N+](=O)[O-])cc1 — IC50 (PIK3CD; ADP detection): 50.9 nM
CN(C)C(=O)c1cc2cnc(Nc3cc(C(F)(F)F)c(-c4cccc5c(=O)cc(N6CCOCC6)oc45)cn3)nc2n1C1CCCC1 — IC50 (PIK3CD; radiometric): 95 nM
O=C1Nc2ccccc2/C1=N\c1ccc(Cl)cc1 — IC50 (PIK3CD; ADP detection): 765 nM
C=CC(=O)Nc1cccc(Oc2nc(Nc3ccc(N4CCN(C)CC4)cc3)nc3ccoc23)c1 — IC50 (Tyrosine-protein kinase BTK (BTK, Homo sapiens, UniProt Q06187)): < 0.254 nM
